Results from ChEMBL document CHEMBL1153184, “Drug design and synthesis of a novel kappa opioid receptor agonist with an oxabicyclo[2.2.2]octane skeleton and its pharmacology” (Bioorg Med Chem Lett, 2010).
Activity calls are given as the source filed them. No cut-off for these calls is given here.

How the values were obtained:
[1] = molecular target: Kappa-type opioid receptor (Cavia porcellus, UniProt P41144); assay: Displacement of [3H]U69593 from guinea pig cerebellum kappa opioid receptor; format: tissue-based
Method in brief: (§1)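 Radioligand competition binding in duplicate on guinea-pig brain homogenate. Cerebellum was used for κ and forebrain for μ and δ. Affinity was expressed as Ki.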

[2] = Displacement of [3H]NTI from guinea pig forebrain delta opioid receptor; set-up: species or system Cavia porcellus
Method in brief: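 Radioligand competition binding in duplicate on guinea-pig brain homogenate. Cerebellum was used for κ and forebrain for μ and δ. The μ tracer was [³H]DAMGO, δ was [³H]NTI and κ was [³H]U-69,593. Affinity was expressed as Ki.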

[3] = molecular target: Mu-type opioid receptor (Cavia porcellus, UniProt P97266); assay: Displacement of [3H]DAMGO from guinea pig forebrain mu opioid receptor; method in brief: as §1
[4] = system: Mus musculus; assay: Antinociceptive activity in sc dosed mouse assessed as inhibition of acetic acid-induced writhing response; format: functional
[5] = system: Mus musculus; assay: Antinociceptive activity in sc dosed mouse assessed as inhibition of acetic acid-induced writhing response at 0.03 mg/kg in presence of 20 mg/kg kappa opioid receptor antagonist nor-BNI; format: functional, organism-based
[6] = system: Mus musculus; assay: Antinociceptive activity in sc dosed mouse assessed as inhibition of acetic acid-induced writhing response at 0.03 mg/kg in presence of 0.3 mg/kg mu opioid receptor antagonist naloxone; format: functional, organism-based
[7] = system: Mus musculus; assay: Antinociceptive activity in sc dosed mouse assessed as inhibition of acetic acid-induced writhing response at 0.03 mg/kg in presence of 3 mg/kg delta opioid receptor antagonist NTI; format: functional, organism-based

Mu-type opioid receptor, sequence (P97266 whole entry): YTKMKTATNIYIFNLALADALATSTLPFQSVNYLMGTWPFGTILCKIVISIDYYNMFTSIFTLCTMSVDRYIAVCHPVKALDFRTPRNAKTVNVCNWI
Kappa-type opioid receptor, sequence (P41144 whole entry): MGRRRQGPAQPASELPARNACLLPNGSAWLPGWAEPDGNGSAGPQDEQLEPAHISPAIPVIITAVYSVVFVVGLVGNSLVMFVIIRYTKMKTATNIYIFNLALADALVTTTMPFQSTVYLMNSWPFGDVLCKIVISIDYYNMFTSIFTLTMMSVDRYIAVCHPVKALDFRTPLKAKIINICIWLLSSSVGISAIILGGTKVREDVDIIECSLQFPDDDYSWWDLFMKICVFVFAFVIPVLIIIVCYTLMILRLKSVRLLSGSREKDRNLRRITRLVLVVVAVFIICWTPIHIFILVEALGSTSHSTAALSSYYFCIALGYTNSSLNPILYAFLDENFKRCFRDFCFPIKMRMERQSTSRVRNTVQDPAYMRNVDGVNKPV

Row | Structure (SMILES) | Ki [1] | Ki [2] | Ki [3] | Activity [4] | ED50 [4] | Activity [5] | Activity [6] | Activity [7]
1 | O=C(Nc1ccccc1)[C@H]1O[C@@]23CC[C@]1(O)[C@@H]1Oc4c(O)ccc5c4[C@@]12CCN(CC1CC1)[C@@H]3C5 | 0.111 nM | 2.73 nM | 0.212 nM | Dose-dependent effect | 6.3 µg/kg | inactive | Active | Active
2 | O=C(Nc1ccccc1)[C@@H]1O[C@@]23CC[C@@]1(O)[C@@H]1Oc4c(O)ccc5c4[C@@]12CCN(CC1CC1)[C@@H]3C5 | 0.152 nM | 3.23 nM | 0.205 nM | – | – | – | – | –
3 | CN(C(=O)/C=C/c1ccco1)[C@@H]1CC[C@@]2(O)[C@H]3Cc4ccc(O)c5c4[C@@]2(CCN3CC2CC2)[C@H]1O5 | 0.225 nM | 96.5 nM | 0.582 nM | – | – | – | – | –
4 | O=C1CC[C@@]2(O)[C@H]3Cc4ccc(O)c5c4[C@@]2(CCN3CC2CC2)[C@H]1O5 [NALTREXONE] | – | 20.7 nM | – | – | – | – | – | –
